The results in this text go back to ChEMBL document CHEMBL3244011, “(Aryloxy)[p-(aryloxy)phenyl]- and (aryloxy)[p-(arylthio)phenyl]acetic acids and esters as hypolipidemic agents” (1979).

Type in all cases: functional
Design in all cases: scale not given: the % may be the effect or the level left

For test [1], the system named is Rattus norvegicus. The test is described as follows: Hypolipidemic activity in COBBS-CD rat assessed as reduction in serum triglyceride level at 0.03% administered with chow diet after 5 days relative to control. A digest of the protocol: (§1)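 The compound was given in ground chow at 0.1, 0.03 or 0.01% w/w (about 100, 30 and 10 mg/kg) to male COBBS-CD rats (n=4; solvent-chow controls n=8) for 5 days ad libitum. Rats were killed by decapitation and blood collected. Serum triglycerides were assayed by an automated method and compared with controls; ± values are SD.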

The test system of test [2] is Rattus norvegicus. The experiment in a line: Hypolipidemic activity in COBBS-CD rat assessed as reduction in serum sterol level at 0.03% administered with chow diet after 5 days relative to control. In short, it runs like this: (§2)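 Male COBBS-CD rats, four per treated group and eight per control group. The compound was mixed into ground rat chow at 0.1, 0.03 or 0.01% w/w (about 100, 30 and 10 mg/kg). Control chow received only the mixing solvent (methanol-chloroform 1:3 v/v). Food and water were ad libitum for 5 days, then rats were decapitated and blood collected. Serum sterols were measured by an automated method and expressed relative to controls; ± values are SD.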

Test [3] relates to Rattus norvegicus. The experiment in a line: Hypolipidemic activity in COBBS-CD rat assessed as reduction in serum triglyceride level at 0.1% administered with chow diet after 5 days relative to control. A digest of the protocol:
as §1

Test [4] deals with Rattus norvegicus. The test is described as follows: Hypolipidemic activity in COBBS-CD rat assessed as reduction in serum sterol level at 0.1% administered with chow diet after 5 days relative to control. In short, it runs like this: as §2
Test [5] has as its system Rattus norvegicus. The test is described as follows: Hypolipidemic activity in COBBS-CD rat assessed as reduction in serum triglyceride level at 0.01% administered with chow diet after 5 days relative to control. In short, it runs like this:
as §1

In test [6] the test system is Rattus norvegicus. The experiment in a line: Hypolipidemic activity in COBBS-CD rat assessed as reduction in serum sterol level at 0.01% administered with chow diet after 5 days relative to control. A digest of the protocol: as §2

SMILES strings stand for the structures.

For the molecule `COC(=O)C(Oc1cccc2ccccc12)c1ccc(Oc2ccc(Cl)cc2)cc1` (stereo unspecified), the Activity with Rattus norvegicus [1] is 36%; with Rattus norvegicus [2], 3%; in the test on Rattus norvegicus [3], 39%; in the test with Rattus norvegicus [4], 4%.

With `O=C(O)C(Oc1cccc(C(F)(F)F)c1)c1ccc(Cl)cc1` (stereo unspecified) [METAGLIDASEN], the Activity in the test on Rattus norvegicus [1] is 10%; in the test with Rattus norvegicus [2], 14%; in the test on Rattus norvegicus [5] it was 14%; with Rattus norvegicus [6], 25%; in the test with Rattus norvegicus [3] it was 49%; in the test on Rattus norvegicus [4] it was 26%.

As for `COC(=O)C(Oc1ccc(Cl)cc1)c1ccc(Oc2ccccc2)cc1` (stereo unspecified), the Activity amounted to 56% in the test with Rattus norvegicus [1]; 3% in the test with Rattus norvegicus [2]; 62% in the test with Rattus norvegicus [5]; 19% in the test with Rattus norvegicus [6]; 58% in the test on Rattus norvegicus [3]; 13% in the test with Rattus norvegicus [4].

Turning to `COC(=O)C(Oc1cccc2c1CCC2)c1ccc(Oc2ccc(Cl)cc2)cc1` (stereo unspecified), the Activity was -8% with Rattus norvegicus [1]; 10% in the test with Rattus norvegicus [2]; -39% in the test with Rattus norvegicus [5]; 7% in the test on Rattus norvegicus [6]; 17% in the test on Rattus norvegicus [3]; 19% in the test with Rattus norvegicus [4].

On to `COC(=O)C(Oc1ccc(C(F)(F)F)cc1)c1ccc(Oc2ccc(Cl)cc2)cc1` (stereo unspecified), for which the Activity stood at 51% with Rattus norvegicus [1]; 28% in the test with Rattus norvegicus [2]; 60% in the test on Rattus norvegicus [5]; 24% in the test with Rattus norvegicus [6]; 53% with Rattus norvegicus [3]; 20% in the test with Rattus norvegicus [4].

In the case of `COC(=O)C(Oc1ccc(Cl)cc1)c1ccc(Sc2ccc(Cl)cc2)cc1` (stereo unspecified), the Activity with Rattus norvegicus [1] is 62%; in the test on Rattus norvegicus [2], 25%; in the test with Rattus norvegicus [5], 66%; in the test with Rattus norvegicus [6], 17%; with Rattus norvegicus [3] it was 64%; in the test on Rattus norvegicus [4], 25%.

For the molecule `COC(=O)C(Oc1cccc(C(F)(F)F)c1)c1ccc(Oc2ccc(C(C)(C)C)cc2)cc1` (stereo unspecified), the Activity is listed as -18% in the test with Rattus norvegicus [1]; -4% in the test on Rattus norvegicus [2]; -12% in the test on Rattus norvegicus [5]; -5% in the test on Rattus norvegicus [6]; 19% in the test on Rattus norvegicus [3]; 13% in the test on Rattus norvegicus [4].

On to `COC(=O)C(Oc1ccc(Cl)c(Cl)c1)c1ccc(Oc2ccc(Cl)cc2)cc1` (stereo unspecified), for which the Activity in the test on Rattus norvegicus [1] is 60%; with Rattus norvegicus [2], 26%; with Rattus norvegicus [5], 14%; in the test on Rattus norvegicus [6] it was 5%; in the test on Rattus norvegicus [3], 67%; with Rattus norvegicus [4], 24%.

On to `COC(=O)C(Oc1ccc(C(C)(C)C)cc1)c1ccc(Oc2ccc(Cl)cc2)cc1` (stereo unspecified), for which the Activity in the test on Rattus norvegicus [1] is 53%; in the test with Rattus norvegicus [2], 20%; in the test with Rattus norvegicus [5], 41%; with Rattus norvegicus [6], 27%; in the test on Rattus norvegicus [3] it was 57%; in the test with Rattus norvegicus [4], 20%.

Take `COC(=O)C(Oc1cc(C(C)(C)C)cc(C(C)(C)C)c1)c1ccc(Oc2ccc(Cl)cc2)cc1` (stereo unspecified): the Activity with Rattus norvegicus [1] is -7%; in the test on Rattus norvegicus [2], -12%; in the test with Rattus norvegicus [5] it was 23%; in the test with Rattus norvegicus [6], -30%; in the test on Rattus norvegicus [3] it was 7%; with Rattus norvegicus [4] it was -6%.

As for `O=C(OCC(O)CO)C(Oc1ccc(Cl)cc1)c1ccc(Oc2ccc(Cl)cc2)cc1` (stereo unspecified), the Activity is recorded as 53% in the test on Rattus norvegicus [1]; 27% in the test on Rattus norvegicus [2]; 24% in the test on Rattus norvegicus [5]; 13% with Rattus norvegicus [6]; 63% with Rattus norvegicus [3]; 39% in the test on Rattus norvegicus [4].

As for `COC(=O)C(Oc1ccc(F)cc1)c1ccc(Oc2ccc(C#N)cc2)cc1` (stereo unspecified), the Activity with Rattus norvegicus [1] turned out to be 31%; with Rattus norvegicus [2], 19%; in the test with Rattus norvegicus [5] it was 38%; in the test with Rattus norvegicus [6], 13%; in the test on Rattus norvegicus [3], 60%; in the test with Rattus norvegicus [4], 33%.

As to `COC(=O)C(Oc1ccc(C2CCCCC2)cc1)c1ccc(Oc2ccc(Cl)cc2)cc1` (stereo unspecified), the Activity in the test with Rattus norvegicus [1] came out at 47%; in the test on Rattus norvegicus [2], 21%; with Rattus norvegicus [5] it was 37%; in the test with Rattus norvegicus [6], 20%; in the test with Rattus norvegicus [3], 66%; with Rattus norvegicus [4], 51%.

In the case of `COC(=O)C(Oc1ccc(Cl)c2cccnc12)c1ccc(Oc2ccc(Cl)cc2)cc1` (stereo unspecified), the Activity is 4% in the test with Rattus norvegicus [1]; 4% in the test on Rattus norvegicus [2]; -3% in the test with Rattus norvegicus [5]; 4% with Rattus norvegicus [6]; 5% in the test on Rattus norvegicus [3]; 5% in the test with Rattus norvegicus [4].

Regarding `COC(=O)C(Oc1cc(Cl)c(Cl)c(Cl)c1)c1ccc(Oc2ccc(Cl)cc2)cc1` (stereo unspecified), the Activity was 46% with Rattus norvegicus [1]; -2% in the test with Rattus norvegicus [2]; 15% in the test with Rattus norvegicus [5]; 3% with Rattus norvegicus [6]; 55% in the test on Rattus norvegicus [3]; 30% in the test on Rattus norvegicus [4].

In the case of `COC(=O)C(Oc1cccc(-c2ccccc2)c1)c1ccc(Oc2ccc(Cl)cc2)cc1` (stereo unspecified), the Activity in the test on Rattus norvegicus [1] came to 45%; in the test on Rattus norvegicus [2], 21%; in the test on Rattus norvegicus [5], 38%; with Rattus norvegicus [6], 8%; with Rattus norvegicus [3] it was 66%; with Rattus norvegicus [4], 28%.

Turning to `COC(=O)C(Oc1ccc2ccccc2c1)c1ccc(Oc2ccc(Cl)cc2)cc1` (stereo unspecified), the Activity in the test on Rattus norvegicus [1] was 44%; with Rattus norvegicus [2], 15%; in the test on Rattus norvegicus [5], 32%; in the test on Rattus norvegicus [6], 10%; in the test with Rattus norvegicus [3] it was 55%; with Rattus norvegicus [4], 32%.

Consider `COC(=O)C(Oc1ccc2c(c1)CCCC2)c1ccc(Oc2ccc(Cl)cc2)cc1` (stereo unspecified), for which the Activity with Rattus norvegicus [1] is on record as 35%; in the test with Rattus norvegicus [2] it was 26%; in the test on Rattus norvegicus [5] it was 8%; in the test with Rattus norvegicus [6] it was 24%; with Rattus norvegicus [3] it was 47%; with Rattus norvegicus [4], 42%.

Consider `COC(=O)C(Oc1cccc(C(C)(C)C)c1)c1ccc(Oc2ccc(C(C)(C)C)cc2)cc1` (stereo unspecified), for which the Activity in the test on Rattus norvegicus [1] is 13%; with Rattus norvegicus [2], 6%; in the test with Rattus norvegicus [5], 21%; with Rattus norvegicus [6] it was -5%; in the test on Rattus norvegicus [3], 33%; in the test with Rattus norvegicus [4] it was 4%.

For the molecule `COC(=O)C(Oc1ccc(C(C)(C)C)cc1)c1ccc(Oc2ccc(NC(C)=O)cc2)cc1` (stereo unspecified), the Activity stood at 50% in the test on Rattus norvegicus [1]; 18% in the test with Rattus norvegicus [2]; 44% in the test on Rattus norvegicus [5]; 5% in the test on Rattus norvegicus [6]; 55% in the test with Rattus norvegicus [3]; 16% with Rattus norvegicus [4].

For `CCOC(=O)C(Oc1ccc(Cl)cc1)c1ccc(Oc2ccc(Cl)cc2)cc1` (stereo unspecified), the Activity with Rattus norvegicus [1] turned out to be 51%; in the test on Rattus norvegicus [2], 25%; in the test on Rattus norvegicus [5], 40%; in the test with Rattus norvegicus [6], 18%; in the test on Rattus norvegicus [3], 60%; in the test on Rattus norvegicus [4], 25%.

`COC(=O)C(Oc1cccc2c1CCCC2)c1ccc(Oc2ccc(Cl)cc2)cc1` (stereo unspecified): the Activity was -1% with Rattus norvegicus [1]; 14% in the test on Rattus norvegicus [2]; -34% in the test on Rattus norvegicus [5]; 1% with Rattus norvegicus [6]; 41% in the test with Rattus norvegicus [3]; 23% with Rattus norvegicus [4].

With `O=C(O)C(Oc1ccc(Oc2ccccc2)cc1)c1ccc(Oc2ccc(Cl)cc2)cc1` (stereo unspecified), the Activity with Rattus norvegicus [1] is listed as 38%; with Rattus norvegicus [2], 21%; with Rattus norvegicus [5], 53%; in the test with Rattus norvegicus [6], 13%; in the test with Rattus norvegicus [3], 54%; in the test on Rattus norvegicus [4] it was 33%.

As for `COC(=O)C(Oc1cc(Cl)cc(Cl)c1)c1ccc(Oc2ccc(Cl)cc2)cc1` (stereo unspecified), the Activity is 6% with Rattus norvegicus [1]; 10% in the test on Rattus norvegicus [2]; -44% with Rattus norvegicus [5]; -11% in the test with Rattus norvegicus [6]; 47% in the test on Rattus norvegicus [3]; 26% in the test with Rattus norvegicus [4].

Consider `COC(=O)C(Oc1ccc(Cl)cc1)(C(=O)OC)c1ccc(Oc2ccc(Cl)cc2)cc1`, for which the Activity with Rattus norvegicus [1] is recorded as 48%; with Rattus norvegicus [2], 25%; with Rattus norvegicus [5], -2%; with Rattus norvegicus [6] it was 9%; in the test with Rattus norvegicus [3], 63%; with Rattus norvegicus [4] it was 32%.

For `COC(=O)C(Oc1ccc(C(C)(C)C)cc1)c1ccc(Oc2ccc(C#N)cc2)cc1` (stereo unspecified), the Activity in the test on Rattus norvegicus [1] was found to be 63%; with Rattus norvegicus [2] it was 13%; in the test on Rattus norvegicus [5], 69%; in the test on Rattus norvegicus [6], 16%; in the test on Rattus norvegicus [3] it was 59%; in the test with Rattus norvegicus [4], 13%.

Turning to `COC(=O)C(Oc1ccc(Cl)c2ccccc12)c1ccc(Oc2ccc(Cl)cc2)cc1` (stereo unspecified), the Activity with Rattus norvegicus [1] is recorded as -8%; in the test on Rattus norvegicus [2], -3%; with Rattus norvegicus [5] it was -15%; in the test with Rattus norvegicus [6], -18%; in the test on Rattus norvegicus [3] it was 32%; with Rattus norvegicus [4], 11%.

Turning to `COC(=O)C(Oc1ccc(F)cc1)c1ccc(Sc2ccc(Cl)cc2)cc1` (stereo unspecified), the Activity in the test on Rattus norvegicus [1] is given as 18%; in the test with Rattus norvegicus [2] it was 23%; in the test with Rattus norvegicus [5] it was 1%; in the test on Rattus norvegicus [6], 21%; in the test with Rattus norvegicus [3] it was 36%; in the test on Rattus norvegicus [4], 22%.
